Measurements taken from ChEMBL document CHEMBL4020828, “Design and Syntheses of Highly Potent Teixobactin Analogues against Staphylococcus aureus, Methicillin-Resistant Staphylococcus aureus (MRSA), and Vancomycin-Resistant Enterococci (VRE) in Vitro and in Vivo” (J Med Chem, 2018).
Values after ≈ are worked out from the molar mass of the structure shown. Active and inactive are the calls of the source. The rule behind the calls is not given here.

Tests used:
Pseudomonas aeruginosa = test: Antibacterial activity against Pseudomonas aeruginosa after 24 hrs; assay type: functional
Staphylococcus aureus [1] = test: Antibacterial activity against Staphylococcus aureus ATCC 29213 infected in C57BL6 mouse cornea assessed as decrease in conjunctival chemosis at 0.3% administered tropically 2 times on day 1, 4 times on day 2 and 2 times on day 3 starting from 6 hrs post infection measured 48 hrs post last dose by slit-lamp photography; assay type: functional
Procedure, shortened: (§1)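 Mouse corneal epithelium scratched with a scalpel, then infected with 15 µl of 6×10⁶ CFU/ml S. aureus ATCC 29213. From 6 h p.i., 15 µl of PBS vehicle, 0.3% w/v peptide in PBS or 0.3% moxifloxacin was applied, 8 doses total. Outcomes were slit-lamp examination, AS-OCT corneal thickness and CFU counts of harvested corneas (mean log₁₀ CFU/tissue ± SEM).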

Staphylococcus aureus [2] = test: Antibacterial activity against methicillin-resistant Staphylococcus aureus ATCC 700699 after 24 hrs; assay type: functional; conditions: ATCC 700699, 24 h
Oryctolagus cuniculus = test: Toxicity in New Zealand white rabbit corneal-damage model assessed as effect on wound healing at 0.3% administered 4 times a day tropically for 10 days by fluorescein staining-based slit-lamp biomicroscopy; conditions: in vivo, topical_or_ocular, 240 h
Procedure, shortened: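 Rabbit cornea circularly debrided, then 50 µl of 0.3% (w/v) peptide applied topically 4 times/day. Vehicle (PBS) served as control, 2 eyes PBS versus 4 eyes treated. Re-epithelialization and wound closure followed over time by fluorescein staining and slit-lamp biomicroscopy.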

Staphylococcus aureus [3] = test: Antibacterial activity against Staphylococcus aureus ATCC 29213 infected in C57BL6 mouse cornea assessed as mean corneal thickness at 0.3% administered tropically 2 times on day 1, 4 times on day 2 and 2 times on day 3 starting from 6 hrs post infection measured 24 hrs post last dose by AS-OCT method (reference value: 151.7 +/- 12.7 micrometer); assay type: functional; procedure, shortened: as §1
Enterococcus faecalis [4] = test: Antibacterial activity against vancomycin-resistant Enterococcus faecalis isolate 1004 after 24 hrs; assay type: functional; conditions: isolate 1004, 24 h
Staphylococcus aureus [5] = test: Antibacterial activity against methicillin-resistant Staphylococcus aureus isolate 1003 after 24 hrs; assay type: functional; conditions: isolate 1003, 24 h
Enterococcus faecalis [6] = test: Antibacterial activity against vancomycin-resistant Enterococcus faecalis isolate 1001 after 24 hrs; assay type: functional; conditions: isolate 1001, 24 h
A549 [7] = test: Cytotoxicity against human A549 cells assessed as effect on cell morphology at 15.62 to 250 ug/ml after 24 hrs by rhodamine-phalloidin/Hoechst 33342 staining-based fluorescence microscopic method; conditions: a549, 24 h
Procedure, shortened: (§2)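 After 24 h peptide exposure, cells were fixed and stained with rhodamine-phalloidin (actin), Alexa Fluor 488 anti-α-tubulin and Hoechst 33342 (nuclei). They were then imaged by automated high-content microscopy. Nocodazole (10 µg/ml) served as toxicity control. Representative images shown at 62.5 µg/ml.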

[8] = test system: Staphylococcus saprophyticus; test: Antibacterial activity against Staphylococcus saprophyticus ATCC 15305 after 24 hrs; assay type: functional; conditions: ATCC 15305, 24 h
Enterococcus faecalis [9] = test: Antibacterial activity against vancomycin-resistant Enterococcus faecalis isolate 1008 after 24 hrs; assay type: functional; conditions: isolate 1008, 24 h
A549 [10] = test: Cytotoxicity against human A549 cells assessed as cytoskeleton or nuclear disruption at 15.62 to 250 ug/ml after 24 hrs by rhodamine-phalloidin/Hoechst 33342 staining-based fluorescence microscopic method; assay type: cell-based; conditions: a549, 24 h; procedure, shortened: as §2
Staphylococcus aureus [11] = test: Antibacterial activity against methicillin-resistant Staphylococcus aureus isolate 42412 after 24 hrs; assay type: functional; conditions: isolate 42412, 24 h
Staphylococcus aureus [12] = test: Bactericidal activity against Staphylococcus aureus ATCC 29213 after 24 hrs; assay type: functional
Staphylococcus aureus [13] = test: Antibacterial activity against Staphylococcus aureus ATCC 29213 infected in C57BL6 mouse cornea assessed as decrease in bacterial load/tissue at 0.3% administered tropically 2 times on day 1, 4 times on day 2 and 2 times on day 3 starting from 6 hrs post infection measured 48 hrs post last dose; assay type: functional; parameters: scale not given: the % may be the effect or the level left; procedure, shortened: as §1
[14] = test system: Bacillus subtilis (Bacillus subtilis); test: Antibacterial activity against Bacillus subtilis ATCC 6633 after 24 hrs; conditions: ATCC 6633, 24 h
Bacillus cereus = test: Antibacterial activity against Bacillus cereus ATCC 11788 after 24 hrs; assay type: functional; conditions: ATCC 11788, 24 h
Enterococcus faecalis [15] = test: Antibacterial activity against vancomycin-resistant Enterococcus faecalis isolate 1002 after 24 hrs; assay type: functional; conditions: isolate 1002, 24 h
Staphylococcus aureus [16] = test: Bactericidal activity against methicillin-resistant Staphylococcus aureus isolate 21455 after 24 hrs; assay type: functional
[17] = Cytotoxicity against human A549 cells assessed as cell viability at 15.62 to 250 ug/ml after 24 hrs by MTS assay relative to control; assay type: cell-based; conditions: read-out: Activity
Procedure, shortened: (§3)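 Cells exposed 24 h to peptide at 15.62–250 µg/ml, prepared fresh in culture medium from a 500 µg/ml stock. Controls were DMSO (0.1% v/v) or nocodazole (5 µg/ml in DMSO). Metabolic activity was read by MTS viability assay. Mean ± SEM of three independent triplicate experiments.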

[18] = test system: Staphylococcus saprophyticus; test: Antibacterial activity against Staphylococcus saprophyticus ATCC 49453 after 24 hrs; assay type: functional; conditions: ATCC 49453, 24 h
Staphylococcus aureus [19] = test: Antibacterial activity against Staphylococcus aureus ATCC 29213 infected in C57BL6 mouse cornea assessed as mean corneal thickness at 0.3% administered tropically 2 times on day 1, 4 times on day 2 and 2 times on day 3 starting from 6 hrs post infection measured 48 hrs post last dose by AS-OCT method (reference value: 186.2 +/- 17.5 micrometer); assay type: functional; procedure, shortened: as §1
[20] = Cytotoxicity against human primary HDF assessed as cell viability at 15.62 to 250 ug/ml after 24 hrs by MTS assay relative to control; assay type: cell-based; conditions: primary HDF cells, read-out: Activity; procedure, shortened: as §3
Staphylococcus aureus [21] = test: Antibacterial activity against methicillin-resistant Staphylococcus aureus ATCC 33591 after 24 hrs; assay type: functional; conditions: ATCC 33591, 24 h
[22] = Cytotoxicity against human primary HDF assessed as effect on cell morphology at 15.62 to 250 ug/ml after 24 hrs by rhodamine-phalloidin/Hoechst 33342 staining-based fluorescence microscopic method; procedure, shortened: as §2
Staphylococcus aureus [23] = test: Antibacterial activity against Staphylococcus aureus ATCC 29213 at 5 to 20 times MIC after 24 hrs; assay type: functional
Staphylococcus aureus [24] = test: Ratio of MBC to MIC for Staphylococcus aureus ATCC 29213; assay type: functional
Staphylococcus aureus [25] = test: Antibacterial activity against Staphylococcus aureus ATCC 29213 after 24 hrs; assay type: functional; conditions: ATCC 29213, 24 h
Staphylococcus aureus [26] = test: Ratio of MBC to MIC for Staphylococcus aureus 4299; assay type: functional
[27] = Cytotoxicity against human primary HDF assessed as cytoskeleton or nuclear disruption at 15.62 to 250 ug/ml after 24 hrs by rhodamine-phalloidin/Hoechst 33342 staining-based fluorescence microscopic method; assay type: cell-based; procedure, shortened: as §2
Staphylococcus aureus [28] = test: Bactericidal activity against Staphylococcus aureus 4299 after 24 hrs; assay type: functional
[29] = test system: Staphylococcus saprophyticus; test: Antibacterial activity against Staphylococcus saprophyticus ATCC 49907 after 24 hrs; assay type: functional; conditions: ATCC 49907, 24 h
Staphylococcus aureus [30] = test: Antibacterial activity against Staphylococcus aureus ATCC 29213 infected in C57BL6 mouse cornea assessed as decrease in corneal infiltrates at 0.3% administered tropically 2 times on day 1, 4 times on day 2 and 2 times on day 3 starting from 6 hrs post infection measured 48 hrs post last dose by slit-lamp photography; assay type: functional; procedure, shortened: as §1
[31] = test system: Staphylococcus saprophyticus; test: Antibacterial activity against Staphylococcus saprophyticus ATCC BAA 750 after 24 hrs; assay type: functional; conditions: ATCC BAA 750, 24 h
Staphylococcus aureus [32] = test: Antibacterial activity against methicillin-resistant Staphylococcus aureus isolate 21455 after 24 hrs; assay type: functional; conditions: isolate 21455, 24 h
Staphylococcus aureus [33] = test: Bactericidal activity against methicillin-resistant Staphylococcus aureus ATCC 700699 after 24 hrs; assay type: functional
Staphylococcus aureus [34] = test: Bactericidal activity against Staphylococcus aureus ATCC 29213 assessed as log reduction in bacterial load at 0.5 to 1 ug/ml after 8 hrs by time-kill assay; assay type: functional
[35] = test system: Staphylococcus epidermidis; test: Antibacterial activity against Staphylococcus epidermidis 12228 after 24 hrs; assay type: functional; conditions: Staphylococcus epidermidis, 12228, 24 h
Enterococcus faecalis [36] = test: Antibacterial activity against vancomycin-resistant Enterococcus faecalis ATCC 29212 after 24 hrs; assay type: functional; conditions: ATCC 29212, 24 h
Staphylococcus aureus [37] = test: Antibacterial activity against methicillin-resistant Staphylococcus aureus ATCC 33591 at 5 to 20 times MIC after 24 hrs; assay type: functional
Enterococcus faecalis [38] = test: Antibacterial activity against vancomycin-resistant Enterococcus faecalis ATCC 700802 after 24 hrs; assay type: functional; conditions: ATCC 700802, 24 h
A549 [39] = test: Cytotoxicity against human A549 cells assessed as loss of adhered cells at 5 ug/ml after 24 hrs by MTS assay; assay type: cell-based; conditions: a549, 24 h
Procedure, shortened: (§4)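 A549 lung epithelial cells or primary human dermal fibroblasts exposed 24 h to peptide (15.62–250 µg/ml, dissolved fresh in culture medium). Nocodazole (5 µg/ml in DMSO) served as toxicity control, with 0.1% v/v DMSO as vehicle control. Metabolic activity was read by MTS viability assay. Data are from three independent triplicate experiments, given as mean ± SEM.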

[40] = Cytotoxicity against human primary HDF assessed as loss of adhered cells at 5 ug/ml after 24 hrs by MTS assay; assay type: cell-based; procedure, shortened: as §4

CC[C@@H](C)[C@@H](NC(=O)[C@@H](CCCNC(=N)N)NC(=O)[C@H](CO)NC(=O)[C@@H](NC(=O)[C@@H](Cc1ccccc1)NC)[C@@H](C)CC)C(=O)N[C@H](C(=O)N[C@@H](CO)C(=O)N[C@H]1C(=O)N[C@@H](C)C(=O)N[C@@H](CC(C)C)C(=O)N[C@@H]([C@@H](C)CC)C(=O)O[C@H]1C)[C@@H](C)CC
Activity (Pseudomonas aeruginosa): inactive | Activity (Staphylococcus aureus [1]): Active | MIC (Staphylococcus aureus [2]): 0.25 µg/mL (≈ 0.203 µM) | Activity (Oryctolagus cuniculus): Non-Toxic | Activity (Staphylococcus aureus [3]): 92.3 um | MIC (Enterococcus faecalis [4]): 0.25 µg/mL (≈ 0.203 µM) | MIC (Staphylococcus aureus [5]): 0.5 µg/mL (≈ 0.407 µM) | MIC (Enterococcus faecalis [6]): 0.5 µg/mL (≈ 0.407 µM) | Activity (A549 [7]): Non-Toxic | MIC [8]: < 0.0625 µg/mL | MIC (Enterococcus faecalis [9]): 0.5 µg/mL (≈ 0.407 µM) | Activity (A549 [10]): Non-Toxic | MIC (Staphylococcus aureus [11]): 0.0313 µg/mL (≈ 0.0255 µM) | Activity (Staphylococcus aureus [12]): Active | Activity (Staphylococcus aureus [13]): >99% | MIC [14]: 0.125 µg/mL (≈ 0.102 µM) | MIC (Bacillus cereus): 0.5 µg/mL (≈ 0.407 µM) | MIC (Enterococcus faecalis [15]): 1 µg/mL (≈ 0.813 µM) | Activity (Staphylococcus aureus [16]): Active | viability at 24 h [17]: ≥ 80% | MIC [18]: < 0.0625 µg/mL | Activity (Staphylococcus aureus [19]): 121.7 um | viability at 24 h [20]: ≥ 80% | MIC (Staphylococcus aureus [21]): 0.125 µg/mL (≈ 0.102 µM) | Activity [22]: Non-Toxic | Activity (Staphylococcus aureus [23]): Active | Ratio (Staphylococcus aureus [24]): <4 | MIC (Staphylococcus aureus [25]): < 0.0625 µg/mL | Ratio (Staphylococcus aureus [26]): <4 | Activity [27]: Non-Toxic | Activity (Staphylococcus aureus [28]): Active | MIC [29]: < 0.0625 µg/mL | Activity (Staphylococcus aureus [30]): Active | MIC [31]: < 0.0625 µg/mL | MIC (Staphylococcus aureus [32]): 0.0313 µg/mL (≈ 0.0255 µM) | Activity (Staphylococcus aureus [33]): Active | Activity (Staphylococcus aureus [34]): >=2 deltalog10CFU/ml | MIC [35]: < 0.0625 µg/mL | MIC (Enterococcus faecalis [36]): 0.5 µg/mL (≈ 0.407 µM) | Activity (Staphylococcus aureus [37]): Active | MIC (Enterococcus faecalis [38]): 0.5 µg/mL (≈ 0.407 µM)

COC(=O)Nc1nc2ccc(C(=O)c3cccs3)cc2[nH]1 [NOCODAZOLE]
Activity (A549 [39]): Toxic | Activity [40]: Toxic
